In ChEMBL document CHEMBL4706768, “Discovery of Potent, Selective Triazolothiadiazole-Containing c-Met Inhibitors” (ACS Med Chem Lett, 2021):
One block for each molecule: values may come before it.

Legend:
[1] = Stability in rat hepatocytes after 30 mins; type: ADME, cell-based, Hepatocyte; details: read-out: Stabilty
[2] = Unbound intrinsic clearance in mouse hepatocytes assessed per million cells; type: ADME, cell-based, Hepatocyte
[3] = Unbound intrinsic clearance in human hepatocytes assessed per million cells; type: ADME, cell-based, Hepatocyte
[4] = target: T1, Hepatocyte growth factor receptor (Homo sapiens, UniProt P08581); experiment: Inhibition of c-MET in human SNU-5 cells measured after 6 hrs by steady-glo luciferase reporter gene assay; type: cell-based
[5] = target: T1, Hepatocyte growth factor receptor; experiment: Inhibition of c-Met (unknown origin) using poly Glu-Tyr as substrate preincubated for 10 mins followed by ATP addition by phosphoenolpyruvate/pyruvate kinase/lactate dehydrogenase coupled radiometric assay
[6] = Stability in rat liver microsomes after 30 mins
[7] = Stability in human liver microsomes after 30 mins
Homo sapiens = species on record: Homo sapiens; experiment: Selectivity ratio of IC50 for inhibition of recombinant human N-terminal GST/His-tagged PDE3A (669 to 1141 residues) expressed in baculovirus infected Sf9 insect cells to IC50 for inhibition of c-MET in human SNU-5 cells
[8] = target: cGMP-inhibited 3',5'-cyclic phosphodiesterase 3A (Homo sapiens, UniProt Q14432); experiment: Inhibition of recombinant human N-terminal GST/His-tagged PDE3A (669 to 1141 residues) expressed in baculovirus infected Sf9 insect cells using iFL-cAMP as substrate preincubated for 15 mins followed by substrate addition and measured after 40 mins by fluorescence assay
[9] = Oral bioavailability in rat at 2.6 mg/kg; type: ADME, organism-based; details: in vivo
Summary of the method: (§1)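 Rats received IV 0.9 mpk or PO 2.6 mpk, the oral dose formulated in 0.5% MC/0.1% Tween 80. PK parameters were derived from the IV and PO dosing arms.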

[10] = Clearance in monkey at 0.9 mg/kg, iv; type: ADME, organism-based, Macaca mulatta; details: rhesus monkey, in vivo
[11] = AUC in mouse at 13 mg/kg, po; type: ADME, organism-based; design: dose 13 mg/kg; details: in vivo
Summary of the method: (§2)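 Mice received IV 0.8 mpk or PO 13 mpk, the oral dose in 0.5% MC/0.1% Tween 80 vehicle. Parameters came from the respective IV or PO dosing.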

[12] = Clearance in rat at 0.9 mg/kg, iv; type: ADME, organism-based; details: in vivo; summary of the method: as §1
SNU-5 [13] = experiment: Antitumor activity against human SNU-5 cells xenografted in SCID mouse assessed as tumor growth at 10 mg/kg qd measured 38 days post tumor implantation relative to control; type: functional
Summary of the method: (§3)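 SCID mice carrying SNU-5 tumors were dosed at 3, 10 or 30 mpk. Tumor growth was compared with untreated controls as T/C. Body weight was followed through the dosing regimen.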

[14] = Half life in rat at 0.9 mg/kg, iv; type: ADME, organism-based; details: in vivo; summary of the method: as §1
[15] = Oral bioavailability in mouse at 13 mg/kg; type: ADME, organism-based; details: in vivo; summary of the method: as §2
[16] = Cmax in rat at 2.6 mg/kg, po; type: ADME, organism-based; design: route oral, dose 2.6 mg/kg; details: in vivo; summary of the method: as §1
[17] = Oral bioavailability in dog at 12 mg/kg; type: ADME, organism-based, Canis lupus familiaris; details: in vivo
Summary of the method: (§4)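 For dogs, dosing was IV 0.8 mpk or PO 12 mpk, the oral formulation being 30% PG/10% Solutol/1% HPMC-AS. IV and PO parameters were obtained from the corresponding arms.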

SNU-5 [18] = experiment: Antitumor activity against human SNU-5 cells xenografted in SCID mouse assessed as tumor regression at 30 mg/kg qd measured 38 days post tumor implantation relative to control; type: functional; summary of the method: as §3
[19] = Clearance in dog at 0.8 mg/kg, iv; type: ADME, organism-based, Canis lupus familiaris; details: in vivo; summary of the method: as §4
[20] = Toxicity in human SNU-5 cells xenografted SCID mouse assessed as body weight loss at 30 mg/kg qd; type: organism-based; details: in vivo; summary of the method: as §3
[21] = Half life in monkey at 0.9 mg/kg, iv; type: ADME, organism-based, Macaca mulatta; details: rhesus monkey, in vivo
[22] = Half life in mouse at 0.8 mg/kg, iv; type: ADME, organism-based; details: in vivo; summary of the method: as §2
SNU-5 [23] = experiment: Antitumor activity against human SNU-5 cells xenografted in SCID mouse assessed as tumor regression measured 38 days post tumor implantation; type: functional; summary of the method: as §3
[24] = Half life in dog at 0.8 mg/kg, iv; type: ADME, organism-based, Canis lupus familiaris; details: in vivo; summary of the method: as §4
[25] = Cmax in dog at 12 mg/kg, po; type: ADME, organism-based, Canis lupus familiaris; design: route oral, dose 12 mg/kg; details: in vivo; summary of the method: as §4
[26] = Volume of distribution at steady state in monkey at 0.9 mg/kg, iv; type: ADME, organism-based, Macaca mulatta; details: rhesus monkey, in vivo, read-out: Vdss
[27] = Clearance in mouse at 0.8 mg/kg, iv; type: ADME, organism-based; details: in vivo; summary of the method: as §2
[28] = Volume of distribution at steady state in rat at 0.9 mg/kg, iv; type: ADME, organism-based; details: in vivo, read-out: Vdss; summary of the method: as §1
[29] = Volume of distribution at steady state in dog at 0.8 mg/kg, iv; type: ADME, organism-based, Canis lupus familiaris; details: in vivo, read-out: Vdss; summary of the method: as §4
[30] = Cmax in mouse at 13 mg/kg, po; type: ADME, organism-based; design: route oral, dose 13 mg/kg; details: in vivo; summary of the method: as §2
[31] = AUC in rat at 2.6 mg/kg, po; type: ADME, organism-based; design: dose 2.6 mg/kg; details: in vivo; summary of the method: as §1
SNU-5 [32] = experiment: Antitumor activity against human SNU-5 cells xenografted in SCID mouse assessed as tumor growth at 3 mg/kg qd measured 38 days post tumor implantation relative to control; type: functional; summary of the method: as §3
[33] = Volume of distribution at steady state in mouse at 0.8 mg/kg, iv; type: ADME, organism-based; details: in vivo, read-out: Vdss; summary of the method: as §2
[34] = AUC in dog at 12 mg/kg, po; type: ADME, organism-based, Canis lupus familiaris; design: dose 12 mg/kg; details: in vivo; summary of the method: as §4
[35] = Half life in rat at 1 mg/kg, iv; type: ADME, organism-based; details: in vivo
[36] = Clearance in rat at 1 mg/kg, iv; type: ADME, organism-based; details: in vivo

cGMP-inhibited 3',5'-cyclic phosphodiesterase 3A, sequence (Q14432 whole entry, the tested form may be a part): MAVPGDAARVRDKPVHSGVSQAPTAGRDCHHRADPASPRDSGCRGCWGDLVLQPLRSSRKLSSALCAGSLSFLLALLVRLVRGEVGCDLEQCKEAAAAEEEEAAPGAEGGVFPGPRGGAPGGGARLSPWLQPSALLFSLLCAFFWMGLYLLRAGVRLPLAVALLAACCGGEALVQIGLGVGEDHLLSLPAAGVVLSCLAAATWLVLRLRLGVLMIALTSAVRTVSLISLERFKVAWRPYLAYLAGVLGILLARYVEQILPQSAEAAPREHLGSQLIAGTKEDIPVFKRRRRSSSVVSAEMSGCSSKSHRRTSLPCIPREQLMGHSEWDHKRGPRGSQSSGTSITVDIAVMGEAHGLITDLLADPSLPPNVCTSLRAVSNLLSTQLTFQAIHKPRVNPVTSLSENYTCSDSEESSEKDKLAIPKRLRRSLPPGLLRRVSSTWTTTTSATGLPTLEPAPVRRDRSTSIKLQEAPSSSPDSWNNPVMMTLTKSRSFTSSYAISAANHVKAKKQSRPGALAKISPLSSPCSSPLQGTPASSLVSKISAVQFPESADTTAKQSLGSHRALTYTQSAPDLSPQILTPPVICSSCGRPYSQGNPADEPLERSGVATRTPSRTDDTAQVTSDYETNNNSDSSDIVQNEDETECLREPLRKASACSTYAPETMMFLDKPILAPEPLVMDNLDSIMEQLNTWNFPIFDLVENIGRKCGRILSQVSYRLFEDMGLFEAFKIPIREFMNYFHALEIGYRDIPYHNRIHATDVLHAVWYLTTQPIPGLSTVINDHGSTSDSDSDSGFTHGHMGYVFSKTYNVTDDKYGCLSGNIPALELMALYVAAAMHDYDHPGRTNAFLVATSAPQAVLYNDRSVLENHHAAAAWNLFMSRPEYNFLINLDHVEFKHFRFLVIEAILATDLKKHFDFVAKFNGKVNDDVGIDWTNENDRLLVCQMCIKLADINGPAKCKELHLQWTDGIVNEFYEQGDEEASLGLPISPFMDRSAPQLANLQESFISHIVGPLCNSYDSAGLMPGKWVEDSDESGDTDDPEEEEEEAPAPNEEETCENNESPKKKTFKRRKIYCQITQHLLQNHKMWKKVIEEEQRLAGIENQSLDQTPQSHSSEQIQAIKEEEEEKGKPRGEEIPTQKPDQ
T1 sequence (P08581 whole entry): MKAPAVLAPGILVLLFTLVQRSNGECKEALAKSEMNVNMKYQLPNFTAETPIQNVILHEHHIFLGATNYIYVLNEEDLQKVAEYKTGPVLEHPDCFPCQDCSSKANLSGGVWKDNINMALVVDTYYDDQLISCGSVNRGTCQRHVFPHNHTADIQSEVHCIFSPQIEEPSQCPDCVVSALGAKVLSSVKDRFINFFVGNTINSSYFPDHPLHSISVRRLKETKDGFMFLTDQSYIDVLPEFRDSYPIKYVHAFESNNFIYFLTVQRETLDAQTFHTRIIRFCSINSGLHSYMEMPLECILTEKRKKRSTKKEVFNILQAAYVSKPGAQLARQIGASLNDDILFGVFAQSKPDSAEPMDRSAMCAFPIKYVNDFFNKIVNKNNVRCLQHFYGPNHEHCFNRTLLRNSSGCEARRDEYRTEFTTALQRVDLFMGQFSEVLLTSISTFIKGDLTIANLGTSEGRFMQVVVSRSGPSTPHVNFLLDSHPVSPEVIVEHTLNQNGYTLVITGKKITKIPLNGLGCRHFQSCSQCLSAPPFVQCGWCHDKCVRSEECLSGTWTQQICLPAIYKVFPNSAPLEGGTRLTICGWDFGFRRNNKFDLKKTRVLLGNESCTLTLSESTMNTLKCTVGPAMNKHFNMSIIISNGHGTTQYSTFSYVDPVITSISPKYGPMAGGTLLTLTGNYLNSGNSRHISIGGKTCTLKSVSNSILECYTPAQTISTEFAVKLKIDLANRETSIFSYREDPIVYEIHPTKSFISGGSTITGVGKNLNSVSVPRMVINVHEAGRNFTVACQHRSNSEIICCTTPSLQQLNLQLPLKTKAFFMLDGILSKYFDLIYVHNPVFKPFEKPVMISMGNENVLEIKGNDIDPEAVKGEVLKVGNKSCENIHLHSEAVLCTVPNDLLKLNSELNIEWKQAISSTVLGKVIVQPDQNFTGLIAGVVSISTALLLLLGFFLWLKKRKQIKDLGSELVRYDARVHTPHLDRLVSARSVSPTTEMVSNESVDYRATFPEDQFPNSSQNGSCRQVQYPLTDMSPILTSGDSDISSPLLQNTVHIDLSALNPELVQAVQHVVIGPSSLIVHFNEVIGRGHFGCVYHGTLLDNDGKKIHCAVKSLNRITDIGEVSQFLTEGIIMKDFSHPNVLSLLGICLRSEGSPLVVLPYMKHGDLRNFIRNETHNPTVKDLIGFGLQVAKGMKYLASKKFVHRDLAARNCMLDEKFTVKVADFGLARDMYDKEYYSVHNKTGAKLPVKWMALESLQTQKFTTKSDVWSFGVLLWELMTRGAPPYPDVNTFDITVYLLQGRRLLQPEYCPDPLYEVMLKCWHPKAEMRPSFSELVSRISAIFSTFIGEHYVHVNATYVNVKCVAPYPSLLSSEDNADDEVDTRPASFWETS

SMILES: CC(c1ccc2ncccc2c1)c1nnc2sc(-c3cnn(C)c3)nn12 (racemic)
CL free [2]: 7.4 µL/min | CL free [3]: 3.2 µL/min | IC50 [4]: 0.03 µM | Ki [5]: 0.05 µM

SMILES: Oc1ccc(Cc2nnc3ccc(-c4ccc(F)cc4)nn23)cc1
remaining at 0.5 h [6]: 32% | remaining at 0.5 h [7]: 50%

SMILES: Cc1nn(C)cc1-c1nn2c([C@@H](C)c3ccc4ncccc4c3)nnc2s1
IC50 [4]: 0.003 µM | Ratio IC50 (Homo sapiens): 33 | IC50 [8]: 0.1 µM

SMILES: C[C@H](c1ccc2ncccc2c1)c1nnc2sc(-c3cnn(C)c3)nn12
CL free [2]: 7 µL/min | CL free [3]: 5.8 µL/min | IC50 [4]: 0.084 µM | Ki [5]: 0.24 µM | Ratio IC50 (Homo sapiens): 95 | IC50 [8]: 7.9 µM

SMILES: Oc1ccc(Cc2nnc3n2N=C(c2ccc(F)cc2)CS3)cc1
remaining at 0.5 h [6]: 2.6% | remaining at 0.5 h [7]: 73%

SMILES: Cc1nn(C)cc1-c1nn2c([C@H](C)c3ccc4ncccc4c3)nnc2s1
IC50 [4]: 0.003 µM | Ratio IC50 (Homo sapiens): 67 | IC50 [8]: 0.2 µM

SMILES: Cn1cc(Nc2nn3c(C(F)(F)c4ccc5ncccc5c4)nnc3s2)cn1
bioavailability [9]: 29% | clearance [10]: 1.38 L/h/kg | AUC [11]: 16 µg/h/mL | clearance [12]: 1.5 L/h/kg | T/C (SNU-5 [13]): 54.2% | half-life [14]: 1.4 h | IC50 [4]: 0.004 µM | bioavailability [15]: 100% | Cmax [16]: 0.15 µg/mL | bioavailability [17]: 66% | Ki [5]: 0.021 µM | Activity (SNU-5 [18]): -23.9% | clearance [19]: 0.84 L/h/kg | Activity [20]: Non-Toxic | half-life [21]: 2 h | Ratio IC50 (Homo sapiens): 2020 | half-life [22]: 1.8 h | Activity (SNU-5 [23]): Dose-dependent effect | half-life [24]: 3.6 h | Cmax [25]: 1.3 µg/mL | Vd [26]: 1.2 L/kg | clearance [27]: 1.26 L/h/kg | Vd [28]: 0.7 L/kg | Vd [29]: 1.6 L/kg | Cmax [30]: 4.8 µg/mL | AUC [31]: 0.6 µg/h/mL | T/C (SNU-5 [32]): 16.6% | Vd [33]: 1 L/kg | IC50 [8]: 8.07 µM | AUC [34]: 9.9 µg/h/mL

SMILES: C[C@@H](c1ccc2ncccc2c1)c1nnc2sc(Nc3cnn(C)c3)nn12
IC50 [4]: 0.005 µM | Ki [5]: 0.02 µM | Ratio IC50 (Homo sapiens): 600 | IC50 [8]: 3 µM

SMILES: Oc1ccc(Cn2cnc3ncc(-c4ccc(F)cc4)nc32)cc1
remaining at 0.5 h [6]: 56% | remaining at 0.5 h [7]: 51%

SMILES: Cn1cc(-c2nn3c(Cc4ccc5ncccc5c4)nnc3s2)cn1
CL free [2]: 6.2 µL/min | half-life [35]: 1.1 h | CL free [3]: 4.8 µL/min | clearance [36]: 1.47 L/h/kg

More lines, now with the values ahead:

remaining at 0.5 h [1]: 63%
SMILES: Oc1ccc(Cc2nnc3sc(Nc4cccc(Cl)c4)nn23)cc1Cl

remaining at 0.5 h [1]: 56%
SMILES: Oc1ccc(Cc2nnc3sc(Nc4cccc(Cl)c4)nn23)cc1F

remaining at 0.5 h [1]: 64%
SMILES: Clc1cccc(Nc2nn3c(Cc4ccc5c(c4)OCO5)nnc3s2)c1

remaining at 0.5 h [1]: 60%
SMILES: Clc1cccc(Nc2nn3c(Cn4ccc5ncccc54)nnc3s2)c1

remaining at 0.5 h [6]: 40% | remaining at 0.5 h [7]: 68%
SMILES: Oc1ccc(Cc2nnc3sc(Nc4ccccc4)nn23)cc1

remaining at 0.5 h [1]: 45%
SMILES: Clc1cccc(Nc2nn3c(Cc4ccc5ncccc5c4)nnc3s2)c1

remaining at 0.5 h [1]: 55%
SMILES: Oc1cccc(Cc2nnc3sc(Nc4cccc(Cl)c4)nn23)c1
